Results pooled from the literature.
Each line is one published result; the experiments were not run side by side.

SMILES	cell line	observed	mode	method	time	IC50
Nc1ccn([C@@H]2O[C@H](CO)[C@@H](O)C2(F)F)c(=O)n1	MP46	cell growth or viability		ATP luminescence	72 h	0.169 µM
COc1ccc(C[C@H](N)C(=O)N[C@H]2[C@@H](O)[C@H](n3cnc4c(N(C)C)ncnc43)O[C@@H]2CO)cc1	THP-1	cell growth or viability			72 h	2.03 µM
Clc1ccc(-c2cc(CNc3cccc4cccnc34)on2)c(Cl)c1	CAPAN-1	cell growth or viability		MTS	72 h	14.9 µM
CC(C)(C)c1cnc(CSc2cnc(NC(=O)C3CCN(C(=O)CCCCCCCN4Cc5cc6c(cc5C4)C(=O)N(C4CCC(=O)NC4=O)C6=O)CC3)s2)o1 (centres unmarked)	SJSA-1	cell growth or viability		MTT		0.174 µM
O=C(NO)c1ccc(Cn2cnc3c(Nc4ccc(F)c(Cl)c4)ncnc32)cc1	THP-1	cell growth or viability		MTT	72 h	1.61 µM
CC(C)(C)c1cc(/C=C2\SC(N)=NC2=O)cc(C(C)(C)C)c1O	HepaRG	reactive oxygen species	inhibitor		16 h	0.83 µM
O=C(CSc1nc2ccccc2s1)N/N=C/c1ccc(OCC(=O)Nc2ccc([N+](=O)[O-])cc2)cc1	CAPAN-1	cell growth or viability		MTS	72 h	29.4 µM
CC(C)C[C@H](NC(=O)[C@H](Cc1ccccc1)NC(=O)c1cnccn1)B(O)O	MP46	cell growth or viability		ATP luminescence	72 h	0.00352 µM
FC(F)(F)c1cc(OCc2cc(-c3ccccc3)no2)c2ccccc2n1	CAPAN-1	cell growth or viability		MTS	72 h	7.4 µM
CCS(=O)(=O)Nc1ccc(Oc2ccc(F)cc2F)c(-c2cn(C)c(=O)c3[nH]ccc23)c1	MP46	cell growth or viability		ATP luminescence	72 h	0.0892 µM
CC1(COc2ccc(CC3SC(=O)NC3=O)cc2)CCCCC1 (centres unmarked)	HepaRG	reactive oxygen species	inhibitor		16 h	11.1 µM
c1ccc(-c2cc(CNc3cccc4cccnc34)on2)nc1	CAPAN-1	cell growth or viability		MTS	72 h	13.1 µM
COc1nnc2ccc(N3CCC(c4ccc(OCCN5CCN(C)C(=O)[C@H]5C)cc4)CC3)nn12	MP46	cell growth or viability		ATP luminescence	72 h	0.0683 µM
COc1cc(C2C3=C(COC3=O)N(CCO)c3cc4c(cc32)CCC4)cc(OC)c1OC (centres unmarked)	SUM159	cell growth or viability		ATP luminescence	48 h	0.24 µM
O=C(CSc1nc2ccccc2s1)N/N=C/c1ccc(OCC(=O)Nc2cccc(Cl)c2)cc1	CAPAN-1	cell growth or viability		MTS	72 h	18.2 µM
O=c1cc(OCc2cc(-c3ccc(Cl)cc3Cl)no2)c2ccccc2o1	CAPAN-1	cell growth or viability		MTS	72 h	80.1 µM

SMILES	cell line	observed	mode	method	time	IC50
O=C(NO)c1ccc(Cn2cnc3c(Nc4ccc(Cl)cc4)ncnc32)cc1	THP-1	cell growth or viability		MTT	72 h	0.19 µM
FC(F)(F)c1cc(OCc2cc(-c3ccc(Cl)cc3Cl)no2)c2ccccc2n1	CAPAN-1	cell growth or viability		MTS	72 h	> 100 µM
CCNC(=O)c1cc2c(-c3cc(C(C)(C)O)ccc3Oc3c(C)cc(F)cc3C)cn(C)c(=O)c2[nH]1	MP46	cell growth or viability		ATP luminescence	72 h	56600 µM
COc1cccc2c1C(=O)c1c(O)c3c(c(O)c1C2=O)C[C@@](O)(C(=O)CO)C[C@@H]3O[C@H]1C[C@H](N)[C@H](O)[C@H](C)O1	SW-620	cell growth or viability		MTT	72 h	0.3 µM
COc1cc([C@@H]2c3cc4c(cc3[C@H](O)[C@H]3COC(=O)[C@H]23)OCO4)cc(OC)c1OC	MP46	cell growth or viability		ATP luminescence	72 h	0.00656 µM
Nc1ccccc1NC(=O)c1ccc(Cn2cnc3c(Nc4ccc(Br)cc4F)ncnc32)cc1	THP-1	cell growth or viability		MTT	72 h	0.41 µM
N#Cc1ccc(-c2cc(COc3cc(=O)oc4ccccc34)on2)cc1	CAPAN-1	cell growth or viability		MTS	72 h	> 100 µM
Cc1cc2c(C(N)=O)cccc2n1-c1nc2c(c(NCc3ccccc3)n1)CCCN2	SW-620	cell growth or viability			72 h	0.6 µM
CC1(P2(=O)CCCCC2)C=CCC=C1	SW-620	cell growth or viability		MTT	72 h	> 100 µM
FC(F)(F)c1ccc(-c2cc(COc3cc(C(F)(F)F)nc4ccccc34)on2)cc1	CAPAN-1	cell growth or viability		MTS	72 h	> 100 µM
CONC(=O)c1cccc2c1cc(C)n2-c1nc2c(c(NCc3ccccc3)n1)CCCN2	SW-620	cell growth or viability			72 h	2.3 µM
Nc1ccccc1NC(=O)c1ccc(Cn2cnc3c(Nc4ccc(Cl)cc4)ncnc32)cc1	THP-1	cell growth or viability		MTT	72 h	0.48 µM
CSC(=O)c1cccc2nnsc12	HepaRG	reactive oxygen species	inhibitor		16 h	10.7 µM
O=C(CSc1nc2ccccc2s1)N/N=C/c1ccc(OCC(=O)Nc2cccc([N+](=O)[O-])c2)cc1	CAPAN-1	cell growth or viability		MTS	72 h	4.25 µM
c1ccc(-c2cc(CNc3cccc4cccnc34)on2)cc1	CAPAN-1	cell growth or viability		MTS	72 h	11.4 µM
COc1ccc(N(C)c2nc(C)nc3ccccc23)cc1OCCCC(=O)NO	MP46	cell growth or viability		ATP luminescence	72 h	0.0948 µM
